From ChEMBL document CHEMBL1789904, “Imaging of Plasmodium liver stages to drive next-generation antimalarial drug discovery” (Science, 2011)
pIC50: −log10 of the molar value.

Test system: Plasmodium yoelii
Experiment: NOVARTIS: Antimalarial liver stage activity measured as reduction in Plasmodium yoelii schizont area in HepG2-A16-CD81 cells by immuno-fluorescence, and median schizont size at 10uM compound concentration
Format: functional, organism-based
Settings: for pIC50: Plasmodium yoelii, HepG2-A16-CD81
Method in brief: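 Host and parasite nuclei stained with Hoechst 33342, parasites with αPyHSP70 antibody; 25 images per well by high-content imaging; median parasite (schizont) area measured by automated image analysis, ~50 schizonts per experiment, two or more independent experiments.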

| SMILES | Schizont size | pIC50 |
| --- | --- | --- |
| Clc1ncnc2ncn(Cc3ccccc3)c12 | 220.34 um | < 5.00 |
| COc1cc(C(=O)NCCc2ccccn2)ccc1OC1CCN(CC(c2ccccc2)c2ccccc2)CC1 |  | 5.89 |
| COc1ccc(C(c2ccc(N(C)C)cc2)c2ccc(N(C)C)cc2)cc1 | 172.95 um | < 5.00 |
| COc1cccc(NC(=O)Cn2c(C)c(C#N)c3ccccc32)c1 | 134.12 um | < 5.00 |
| CCc1ccccc1NC(C)=O | 188.81 um | < 5.00 |
| COc1cncc(-c2cncc(-c3ccc(C)cc3)n2)c1 |  | < 5.00 |
| CCOC(=O)C1(CC)CC(C)(C(=O)C[n+]2cccc(Br)c2)OC1=O.[Br-] (stereo unspecified) | 178.59 um | < 5.00 |
| CCc1c(C#N)c(N)nc(SCC(=O)c2ccc(C)cc2)c1C#N | 189.13 um | < 5.00 |
| COc1ccccc1-n1c(C=Cc2cc(Br)ccc2O)nc2ccccc2c1=O |  | 5.34 |
| CCN(c1ccccc1)S(=O)(=O)c1ccc(F)c(C(=O)Nc2c(C)cccc2C)c1 | 234.32 um | < 5.00 |
| CCCCOc1ccc(C2C3CCCC=C3C(C#N)=C(N)C2(C#N)C#N)cc1 (stereo unspecified) | 213.66 um | < 5.00 |
| COC(=O)C1=CNC=C(C(=O)OC)C1c1cc(OC)c(OC)c(OC)c1 | 216.47 um | < 5.00 |
| NC(Cc1ccccc1)C(=O)N1CCn2c(nc(-c3ccccc3)c2Nc2ccc3c(c2)OCO3)C1 (stereo unspecified) |  | 8.73 |
| O=C(Nc1ccc(-c2nc3ccccc3[nH]2)cc1)c1ccc(-c2ccc(Cl)cc2)o1 |  | 5.18 |
| Cc1cccc(C)c1N(CC(=O)NCc1ccco1)S(C)(=O)=O | 194.24 um | < 5.00 |
| COc1cc(C(=O)Nc2ccc3nc4n(c(=O)c3c2)CCCCC4)cc(OC)c1OC |  | < 5.00 |
| CC(=O)Nc1cccc(-c2cncc(-c3ccc(C(=O)O)cc3)n2)c1 |  | < 5.00 |
| Cc1nc2ccccc2c(=O)n1-c1ccc([N+](=O)[O-])cc1 | 246.01 um | < 5.00 |
| O=C(O)c1c[nH]c2cc(N3CCCCCC3)c(F)cc2c1=O | 224.51 um | < 5.00 |
| COc1cccc(CNC(=O)C2CNCC2c2ccc(C(F)(F)F)cc2)c1 (stereo unspecified) |  | 6.07 |
| Cc1ccc(OCC(=O)Nc2cccc(-c3nc4ncccc4o3)c2)cc1C | 160.01 um | < 5.00 |
| COC(=O)c1ccc(C2C3=C(O)CC(c4ccco4)CC3=Nc3ccccc3N2C(=O)c2ccccc2)cc1 (stereo unspecified) | 140.38 um | < 5.32 |
| Cc1nc2ccc(NC(=O)C3CC3)cc2c(=O)n1Cc1ccc(Cl)cc1 |  | < 5.00 |
| N#CCSc1nc2ccccc2c2nc(CCc3c[nH]c4ccccc34)nn12 | 221.17 um | < 5.00 |
| Oc1c2c(nc3cc(-c4ccc(Br)cc4)nn13)CCCC2 |  | 6.30 |
| CC(c1nc2ccc(Cl)cc2c(=O)n1C)N1CCN(S(=O)(=O)c2cccc3ccccc23)CC1 (stereo unspecified) |  | 7.65 |
| Cc1ccc(S(=O)(=O)Nc2nc3n(n2)C(c2ccccc2)C=C(c2ccccc2)N3)cc1 (stereo unspecified) | 198.42 um | < 5.00 |

| SMILES | Schizont size | pIC50 |
| --- | --- | --- |
| COc1ccc2[nH]c(SCC(=O)Nc3cccc(NC(=O)CSc4nc5cc(OC)ccc5[nH]4)n3)nc2c1 | 180.05 um | < 5.03 |
| O=C(C1CC1)N1CCc2cc(Br)cc(S(=O)(=O)N3CCCC3)c21 | 164.5 um | < 5.00 |
| Cc1c(C#N)c2ccccc2n1CC(=O)Nc1ccc(Br)cc1 | 158.02 um | < 5.00 |
| CCCCn1c(NN=C2C(=O)Nc3ccccc32)nc2c1c(=O)[nH]c(=O)n2C | 172.53 um | < 5.00 |
| Cn1cnnc1SCC(=O)Nc1ccccc1C(F)(F)F | 204.16 um | < 5.00 |
| COc1cc(OC)c(NC(=O)C2c3ccccc3C(=O)N(C)C2c2ccc(OC)c(OC)c2)cc1Cl (stereo unspecified) | 165.85 um | < 5.04 |
| O=C1Nc2ccccc2C12Nc1ccccc1-c1nc3ccccc3n12 (stereo unspecified) | 165.43 um | < 5.00 |
| CCCCCCN(C(=O)c1ccc(C(C)(C)C)cc1)C(CC)c1nc2ccccc2c(=O)n1-c1ccc(F)cc1 (stereo unspecified) |  | < 5.16 |
| COc1ccc(NC(=O)COc2ccccc2C(C)C)c(OC)c1 | 202.59 um | < 5.00 |
| CCCn1c(-c2cccc(Br)c2)nc2ccccc21 | 198.63 um | < 5.05 |
| CCc1noc(C)c1C(=O)NCCN1Cc2ccccc2OC(c2ccsc2)C1 (stereo unspecified) | 227.75 um | < 5.00 |
| CC(C)(C)c1ccc(Oc2ccc(N3C(=O)C4CC=CCC4C3=O)cc2)cc1 (stereo unspecified) | 180.99 um | < 5.00 |
| O=C(c1ccc2nc(N3CCCCC3)sc2c1)N1CCN(Cc2ccc3c(c2)OCO3)CC1 | 168.67 um | < 5.04 |
| CCCCC(CC)C(=O)N1CCN(C(CC)c2nc3ccccc3c(=O)n2C)CC1 (stereo unspecified) |  | 6.64 |
| CCc1c(C)c(C#N)c2nc3ccccc3n2c1NCc1ccccc1 | 126.09 um | < 5.02 |
| COc1ccccc1Cc1nc2ccccc2nc1SCC(=O)Nc1cccc(C(F)(F)F)c1 | 187.88 um | < 5.00 |
| CCCC1(CCC)NC(=S)N(c2ccc(C)c(C)c2)N1 | 233.59 um | < 5.00 |
| COc1ccccc1CNC(=O)c1nn(-c2ccc(Cl)cc2)c(=O)c2ccccc12 |  | < 5.00 |
| Nc1nonc1-n1nnc(C(=O)NN=Cc2ccc(F)c(Br)c2)c1-c1ccc([N+](=O)[O-])cc1 | 246.12 um | < 5.00 |
| COc1ccc(C2CC3=NC(C)=C(C(=O)OC(C)C)C(c4ccccc4OC)C3=C(O)C2)cc1OC (stereo unspecified) | 182.03 um | < 5.00 |
| CCOC(=O)c1c(CNC)n(C)c2cc(Br)c(O)cc12.O=CO.O=CO | 175.56 um | < 5.00 |
| CC(C)(C)OC(=O)N1CCC(c2c(C(=O)Nc3cccc(C(F)(F)F)c3)cnn2-c2ccc(F)cc2F)CC1 |  | 5.51 |
| COc1cccc(-c2cncc(-c3cncc(OC)c3)n2)c1 |  | < 5.00 |
| COC(=O)c1cc(NC(=S)NC(=O)c2c(OC)cccc2OC)cc(C(=O)OC)c1 | 216.06 um | < 5.00 |
| Cc1ccc(-c2cc(C(=O)OCC(=O)c3cccc([N+](=O)[O-])c3)c3cc(C)ccc3n2)cc1 | 180.05 um | < 5.00 |
| CCN(CC)c1ccc(N=Cc2ccc(Sc3nc4ccccc4s3)o2)cc1 | 152.6 um | < 5.00 |
| CC(C)CC(N)C(=O)N1CCn2c(nc(-c3ccccc3)c2Nc2ccc3c(c2)OCO3)C1 (stereo unspecified) |  | 6.73 |

| SMILES | Schizont size | pIC50 |
| --- | --- | --- |
| Cc1c(Cl)cccc1N1C(=O)C2C3c4ccccc4C(c4ccccc43)C2C1=O (stereo unspecified) | 158.75 um | < 5.00 |
| O=C(Cc1cccs1)N1CCN(c2ccccn2)CC1 | 189.55 um | < 5.00 |
| CCOc1ccc(NC(=O)C(C)Sc2nc3ccccc3[nH]2)cc1 (stereo unspecified) | 194.87 um | < 5.00 |
| O=C1N(Cc2cc3ccccc3s2)CC2CN(Cc3ccsc3)CCN12 (stereo unspecified) |  | 7.59 |
| COc1ccc2[nH]c(=O)c(CN(C(=S)Nc3ccccc3OC)C3CCCC3)cc2c1 | 157.5 um | < 5.01 |
| CCCc1nc2ccc(NC(=O)c3ccccc3F)cc2c(=O)n1Cc1ccc(-c2ccccc2)cc1 |  | 5.76 |
| CCSc1ccc2ccccc2[n+]1CC.[I-] | 209.06 um | < 5.00 |
| N#Cc1c2c(c(N3CCN(Cc4ccccc4)CC3)n3c1nc1ccccc13)CCC2 | 241.42 um | < 5.00 |
| NCC(=O)N1CCn2c(nc(-c3ccccc3)c2Nc2ccc3c(c2)OCO3)C1 |  | 6.66 |
| CC(=O)Nc1ccc(-c2nc(-c3ccc(Oc4ccc(-c5[nH]c(-c6ccc(NC(C)=O)cc6)nc5-c5ccccc5)cc4)cc3)c(-c3ccccc3)[nH]2)cc1 | 112.31 um | < 5.43 |
| CCCN(C(=O)Nc1c(C(C)C)cccc1C(C)C)C(CC)c1nc2ccccc2c(=O)n1-c1cccc(C)c1 (stereo unspecified) |  | 5.20 |
| CC(c1nc2ccccc2c(=O)n1C)N1CCN(C(=O)C(C)(C)C)CC1 (stereo unspecified) |  | 6.31 |
| O=C1CC(c2ccccc2)CC2=C1C(c1ccccc1[N+](=O)[O-])Nc1ccccc1N2 (stereo unspecified) | 201.65 um | < 5.00 |
| O=C(c1cc2nc(-c3ccccc3)cc(C(F)(F)F)n2n1)N1CCN(Cc2ccccc2)CC1 | 148.94 um | < 5.00 |
| COc1cccc(OC)c1C(=O)Nn1c(-c2cccc(C)c2)nc2ccccc2c1=O |  | < 5.00 |
| Fc1ccc(-c2cn3c([n+]2-c2ccccc2)SCC3)cc1.[Br-] | 131.2 um | < 5.37 |
| CCCCCCN(C(=O)COc1ccccc1)C(CC)c1nc2ccccc2c(=O)n1-c1cccc(Cl)c1 (stereo unspecified) |  | < 5.00 |
| Cc1cccc(C(=O)NCc2nnc(S)n2-c2cccc(C(F)(F)F)c2)c1 | 210.73 um | < 5.00 |
| N#Cc1c2c(c(N3CCN(c4ccccn4)CC3)n3c1nc1ccccc13)CCC2 | 174.41 um | < 5.00 |
| CCOc1ccc(N(C(=O)C2COc3ccccc3O2)C(C(=O)NC2CCCCC2)c2cn(C)nc2C)cc1 (stereo unspecified) | 191.42 um | < 5.00 |
| CCOC(=O)c1ccc(OCC2c3cc(OC)c(OC)cc3CCN2C(=O)c2ccc([N+](=O)[O-])cc2)cc1 (stereo unspecified) | 226.39 um | < 5.00 |
| CCCCSCC(O)CN1CCCCC1 (stereo unspecified) | 191.22 um | < 5.00 |
| Cc1ccc(NC(=O)C2C3C=CC4(O3)C2C(=O)N(CCCN2CCOCC2)C4C(=O)NC2CCCC(C)C2C)cc1Cl.Cl (stereo unspecified) | 196.54 um | < 5.00 |
| COc1ccc2cc3[n+](cc2c1OC)CCc1cc2c(cc1-3)OCO2.[Cl-] [BERBERINE CHLORIDE] | 102.08 um | 6.26 |
| CC1(C)N=C(N)N=C(N)N1c1ccc(Cl)cc1.Cl [CHLORCYCLOGUANIL HYDROCHLORIDE] | 33.09 um | 8.59 |
| C[C@@H]1C[C@@H]([C@H](O)CC2CC(=O)NC(=O)C2)C(=O)[C@@H](C)C1 [CYCLOHEXIMIDE] | 14.61 um | 7.11 |
